Test results as given in ChEMBL document CHEMBL1151419, “Antimicrobial effect of halocidin-derived peptide in a mouse model of Listeria infection” (Antimicrob Agents Chemother, 2007).
≈ marks a conversion by molar mass, not a printed value. Calls of active or inactive are those of the source. The rule behind the calls is not given here. Bridge positions count the residues as written; N and C are the ends. Peptide text beside a SMILES is read from it. I, II: the chains in the order shown.

Columns and labels:
[1] = test system: Staphylococcus aureus; assay: Antimicrobial activity against methicillin-resistant Staphylococcus aureus CCARM 3695 after 18 hrs by broth microdilution assay; type: functional; conditions: CCARM 3695, 18 h
In short: (§1)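 Broth microdilution (modified CLSI). Overnight stationary-phase Mueller-Hinton broth cultures diluted to 2 x 10^5 CFU/ml final. Peptide serially twofold diluted in 0.01% acetic acid (stock series 640 down to 10 µg/ml); 11 µl added to 100 µl of bacteria. After 18 h at 37°C, MIC taken as the lowest concentration preventing visible turbidity.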

[2] = Toxicity against human erythrocytes in assay tube containing mixture of erythrocytes/Listeria monocytogenes cells at 40 ug/ml after 30 mins; type: cell-based; conditions: erythrocyte, 0.5 h
In short: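 Washed mid-log L. monocytogenes (final 1 x 10^5 CFU/ml) was mixed with human blood cells (final 5 x 10^8 cells/ml) and peptide (final 40 µg/ml) in PBS at 37°C. A peptide-free control was included. At 10, 20 and 30 min, aliquots were plated on TSA and colonies counted after overnight growth. Blood cells were counted by hemocytometer under light microscopy.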

[3] = test system: Mus musculus; assay: Toxicity in BALB/c mouse assessed as lethality at 4 mg/kg, iv repeated 4 times at 1-day interval measured after 2 weeks; type: organism-based; set-up: dose 4 mg/kg, route intravenous; conditions: in vivo, 336 h
In short: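 Uninfected mice (n = 10) given 4 mg/kg i.v., repeated four times at 1-day intervals. Deaths monitored for 2 weeks.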

[4] = Toxicity in human erythrocytes assessed as hemolysis at 50 ug/ml relative to Triton X-100; type: cell-based, Erythrocyte; conditions: read-out: Activity
In short: (§2)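 Peptide (20 µl) was mixed with 180 µl of a 2.5% (vol/vol) human RBC suspension in PBS and incubated 30 min at 37°C. PBS was added and samples centrifuged 3 min at 10,000 x g; supernatant A540 was read. Hemolysis was expressed relative to a peptide-free PBS blank and 1% Triton X-100 as 100%.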

[5] = test system: Listeria monocytogenes; assay: Antimicrobial activity against Listeria monocytogenes ATCC 19111 infected in BALB/c mouse at 4 mg/kg, iv in presence of increasing concentration of pustulan; type: functional, organism-based; set-up: dose 4 mg/kg
[6] = test system: Listeria monocytogenes; assay: Antimicrobial activity against Listeria monocytogenes ATCC 19111 infected in BALB/c mouse assessed as reduction in number of recovered CFU in liver at 100 ug, iv measured after 3 days; type: functional, organism-based
In short: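 Mice were infected i.v. with L. monocytogenes and immediately given 100 µg peptide in 100 µl PBS i.v.; PBS alone served as control. On days 1 and 3, liver and spleen were homogenized in PBS/0.1% BSA, serially diluted, and plated on TSA with 5% sheep blood. Colonies were counted after 18 h at 37°C. Three independent experiments; mean ± SD.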

[7] = test system: Listeria monocytogenes; assay: Antimicrobial activity against Listeria monocytogenes ATCC 19111 infected in BALB/c mouse at 4 mg/kg, iv in presence of increasing concentration of LTA; type: functional, organism-based; set-up: dose 4 mg/kg
[8] = test system: Listeria monocytogenes; assay: Antimicrobial activity against Listeria monocytogenes ATCC 19111 after 18 hrs by broth microdilution assay in presence of 150 mM NaCl; type: functional; conditions: ATCC 19111, 18 h
In short: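 Bacteria were grown overnight to stationary phase in Mueller-Hinton broth at 37°C and diluted to 2 x 10^5 CFU/ml. Line 3 used MHB plus 150 mM NaCl. Peptide stock (640 µg/ml in 0.01% acetic acid) was twofold serially diluted to 10 µg/ml, and 11 µl was added per 100 µl of cells. Turbidity was read after 18 h at 37°C; MIC was the minimum concentration visibly inhibiting growth.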

[9] = Toxicity in human erythrocytes assessed as hemolysis at 100 ug/ml relative to Triton X-100; type: cell-based, Erythrocyte; conditions: read-out: Activity; in short: as §2
[10] = test system: Listeria monocytogenes; assay: Antimicrobial activity against Listeria monocytogenes ATCC 19111 infected in BALB/c mouse assessed as survival of mouse at 4 mg/kg, iv administered immediately after bacterial challenge measured after 15 days; type: functional; conditions: ATCC 19111, 360 h
In short: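 L. monocytogenes grown 18 h at 37°C in brain heart infusion broth and frozen at –80°C; viability checked by plating. Mice infected via tail vein with 2 x 10^5 bacteria each. A single 4 mg/kg i.v. dose in 100 µl PBS was given immediately or 2 h after infection; PBS vehicle controls. Ten mice per group; survivors counted daily for 15 days.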

[11] = test system: Liver; assay: Drug penetration in BALB/c mouse liver infected with CFSE-labeled Listeria monocytogenes ATCC 19111 at 200 ug, iv by laser scanning confocal microscopy; type: ADME, organism-based; conditions: in vivo
In short: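 Listeria was labeled with 5 µM CFSE for 20 min at 37°C in darkness and washed. Mice received 4 x 10^8 cells by tail vein, then immediately 200 µg peptide in 100 µl PBS i.v., or PBS only. Livers were taken 10 min later. Frozen 6-µm sections were stained with cross-reacting rabbit anti-18Hc antiserum (1:200) and Cy3 goat anti-rabbit IgG, then imaged by laser scanning confocal microscopy.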

[12] = test system: Listeria monocytogenes; assay: Antimicrobial activity against Listeria monocytogenes ATCC 19111 infected in BALB/c mouse at 4 mg/kg, iv in presence of increasing concentration of PGN; type: functional, organism-based; set-up: dose 4 mg/kg
[13] = test system: Staphylococcus aureus; assay: Antimicrobial activity against methicillin-resistant Staphylococcus aureus CCARM 3695 treated with supernatant containing 2 mg drug incubated for 10 mins with PBS containing 50 % normal human serum centrifuged for 3 hrs by radial diffusion assay; type: functional, organism-based
In short: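 2 mg peptide incubated 10 min at 37°C in 2 ml PBS, either serum-free or with 50% heat-treated normal human serum. Spun 3 h at 295,000 x g, 4°C. Then 5 µl of supernatant tested by radial diffusion against mid-log MRSA (4 x 10^6 CFU/ml underlay, 3 h at 37°C, overlay, overnight); clear zones measured.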

[14] = test system: Enterococcus faecium; assay: Antimicrobial activity against vancomycin-resistant Enterococcus faecium CCARM 5029 after 18 hrs by broth microdilution assay in presence of 150 mM NaCl; type: functional; conditions: CCARM 5029, 18 h
In short: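 Same broth microdilution, but the medium was Mueller-Hinton broth supplemented with 150 mM NaCl. Inoculum 2 x 10^5 CFU/ml final. Peptide twofold series in 0.01% acetic acid (stocks 640 to 10 µg/ml). After 18 h at 37°C, MIC read as the lowest concentration with no visible growth.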

[15] = Toxicity in human erythrocytes assessed as hemolysis at 25 ug/ml relative to Triton X-100; type: cell-based, Erythrocyte; conditions: read-out: Activity; in short: as §2
[16] = test system: Staphylococcus aureus; assay: Antimicrobial activity against methicillin-resistant Staphylococcus aureus CCARM 3695 treated with sample containing 25 to 200 ug/ml drug incubated with PBS containing 50% normal human serum for 10 mins measured after 3 hrs by radial diffusion assay; type: functional, organism-based
In short: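 Normal human serum from three donors, heat-treated 30 min at 56°C. Peptide at 25–200 µg/ml in PBS with 50% serum, held 10 min at 37°C; 5 µl placed in 3-mm wells. Underlay: 1% agarose, 9 mM phosphate, 1 mM citrate, 0.3 mg/ml TSB, pH 7.4, with 4 x 10^6 CFU/ml mid-log MRSA. After 3 h at 37°C, overlaid (1% agarose, 6% TSB), incubated overnight. Clear zones in units (1 mm = 10 units); triplicate means.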

[17] = test system: Listeria monocytogenes; assay: Antimicrobial activity against Listeria monocytogenes ATCC 19111 infected in BALB/c mouse at 4 mg/kg, iv in presence of increasing concentration of mannan; type: functional, organism-based; set-up: dose 4 mg/kg
[18] = test system: Enterococcus faecium; assay: Antimicrobial activity against vancomycin-resistant Enterococcus faecium CCARM 5029 after 18 hrs by broth microdilution assay; type: functional; conditions: CCARM 5029, 18 h; in short: as §1

With `CC(C)C[C@H](NC(=O)CNC(=O)[C@H](Cc1cnc[nH]1)NC(=O)[C@H](Cc1cnc[nH]1)NC(=O)[C@H](CC(C)C)NC(=O)[C@H](CC(C)C)NC(=O)[C@H](C)N)C(=O)N[C@@H](CC(N)=O)C(=O)N[C@@H](CSSC[C@H](NC(=O)[C@H](CC(N)=O)NC(=O)[C@H](CC(C)C)NC(=O)CNC(=O)[C@H](Cc1cnc[nH]1)NC(=O)[C@H](Cc1cnc[nH]1)NC(=O)[C@H](CC(C)C)NC(=O)[C@H](CC(C)C)NC(=O)[C@H](C)NC(=O)[C@H](CC(N)=O)NC(=O)[C@H](CC(C)C)NC(=O)[C@H](Cc1c[nH]c2ccccc12)NC(=O)[C@@H](N)CCCCN)C(=O)N[C@@H](C)C(=O)N[C@@H](CCCCN)C(=O)NCC(=O)N[C@H](C(=O)N[C@@H](CC(C)C)C(=O)N[C@@H](C)C(=O)O)C(C)C)C(=O)N[C@@H](C)C(=O)N[C@@H](CCCCN)C(=O)NCC(=O)N[C@H](C(=O)N[C@@H](CC(C)C)C(=O)N[C@@H](C)C(=O)O)C(C)C` (I: H-KWLNALLHHGLNCAKGVLA-OH / II: H-ALLHHGLNCAKGVLA-OH; disulfide I:13-II:9) the MIC [1] was 8 µg/mL (≈ 2.24 µM), the Activity [2] was “Non-toxic” and the Activity [3] was “Non-toxic”. The hemolysis at 50 ug/ml [4] was 4.5%, the Activity [5] was “Active” and the Activity [6] was “Active”. The Activity [7] was “inactive”, the MIC [8] was 16 µg/mL and the hemolysis at 100 ug/ml [9] was 8.5%. The survival at 4 mg/kg [10] was 90%, the Activity [11] was “Active” and the Activity [12] was “inactive”. For the same compound, the Activity [13] was “Active”, the MIC [14] was 8 µg/mL and the hemolysis at 25 ug/ml [15] was 2.3%. For the same compound, the Activity [16] was “Active”, the Activity [17] was “Active” and the MIC [18] was 8 µg/mL (≈ 2.24 µM).
